Source: PubChem BioAssay
STAT1 activator: STAT1 signaling activation | AID 932 | activation (% of control), % at 5.5 µM | NIH 3T3 STAT1-luciferase reporter, IFN-gamma, luminescence; 100% = IFN-gamma alone, no compound | hit rate 2.6% among 200,000;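 active means activation above the screen-wide mean activation plus 3 SD, cut at about 130% in these data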;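 further: raw ratio to IFN-gamma control signal so 100% means no change and 0% no light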
STAT3 act: STAT3 signaling activation | U3A cells, IL-6 STAT3-luciferase reporter, luminescence; 100% = signal with IL-6 EC80 alone | activation (% of control), % at 5.6 µM | hit rate 0.91% among 190,000;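 active means activation above the screen-wide mean of compound activation plus 3 SD, cut at about 130% in these data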;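 further: 0% = background luminescence of wells with medium and substrate only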
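Material: human STAT1-deficient U3A cells with stable STAT3-luciferase reporter / Probe or stimulus: IL-6 stimulus at 33 ng/mL final / Schedule: 1 h compound pre-exposure, 6 h IL-6 stimulation, 37 °C / Technique: luminescence / Read-out basis: percent of IL-6-only median luminescence / Control set: IL-6-only high control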
STAT3 blocker: reduces IL-6 driven STAT3 reporter signal; U3A cells, IL-6 STAT3-luciferase reporter, luminescence; host cell line lacks STAT1; inhibition, % at 5.5 µM; hit rate 0.89% among 190,000;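 active means inhibition above the mean inhibition across all screened compounds plus 3 SD, cut at about 44% in these data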;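 further: 0% = DMSO only wells and 100% = 100 µM nifuroxazide control wells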
STAT1 blocker: STAT1 signaling inhibition | NIH 3T3 STAT1-luciferase reporter, IFN-gamma, luminescence | inhibition, % at 5.5 µM | hit rate 0.35% among 200,000 | AID 920;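 active means inhibition above a set limit, the mean inhibition across all tested compounds plus 3 SD, cut at about 34% in these data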;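 further: 0% = IFN-gamma with DMSO and 100% = IFN-gamma with 300 µM nifuroxazide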
NF-kB neuron act: compounds increasing NF-kB expression in human neuronal cells; NF-kB reporter expression; stronger effect = higher value; fold change at 12.5 µM; AID 1239; hit rate 1.6% among 190,000; in the data active means fold change above about 3.3
APP 5'UTR act: activates APP 5'UTR luciferase reporter; hit rate 1% among 190,000; AID 1276; SH-SY5Y APP 5'UTR luciferase reporter, luminescence; zero percent = DMSO vehicle wells; activation, % at 2 µM;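 active means activation above a set limit, based on mean plus 3 SD of controls, cut at about 140% in these data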
STAT1 act conf: STAT1 activation, confirmation assay; shares compounds with STAT1 activator; NIH 3T3 STAT1-luciferase reporter, IFN-gamma potentiation, luminescence; 100% = IFN-gamma EC80 alone, no compound; activation (% of control), % at 5.7 µM; hit rate 97% among 1,200;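 active means activation above a set limit carried over from the earlier primary STAT1 screen, cut at about 140% in these data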;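 further: simple ratio to median IFN-gamma plus DMSO wells so 0% means no light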
NFkB act: NF-kappaB activation in STAT1 activator counter-screen; HEK293T NF-kB luciferase reporter, TNF-alpha stimulated, luminescence; 100% = TNF-alpha with vehicle only; activation (% of control), % at 5.7 µM; hit rate 43% among 1,200; shares compounds with STAT1 activator;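 active means activation above the mean of solvent-only control wells plus 3 SD, set per campaign, cut at about 130% in these data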;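 further: TNF-alpha given at a submaximal dose yielding about 80% of full reporter signal; values are well signal over median control so 100% means no change and 0% no light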
STAT3 act STAT1c: human STAT3 activation in STAT1 activator counter-screen. hit rate 46% among 1,200. activation (% of control), % at 5.7 µM. U3A cells STAT3-luciferase reporter, IL-6, luminescence; cells lack STAT1; 100 = IL-6 alone, no compound effect. AID 1316. shares compounds with STAT1 activator;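 active means activation above the solvent-only control well mean plus 3 SD, set per plate batch, cut at about 110% in these data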;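 further: 0% = no luminescence and 100% = median IL-6 plus DMSO wells; higher means more STAT3 reporter activation so hits are non-selective activators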
Starred values were filed as active, the others as inactive; nt = no result shown. A selection: hits, their analogues and other compounds. The true share with any hit is near 5.1%.

SMILES | STAT1 activator | STAT3 act | STAT3 blocker | STAT1 blocker | NF-kB neuron act | APP 5'UTR act | STAT1 act conf | NFkB act | STAT3 act STAT1c
O=c1oc(Nc2cccc(Cl)c2)nc2ccccc12 | 157* | 103 | 8 | -65 | 2.4 | 71 | 177* | 118 | 157*
CC(C)(C)NC(=O)C1CCCN(S(=O)(=O)c2cccc3cccnc23)C1 (stereo not drawn) | 100 | 98 | 11 | 0 | 0.91 | nt | nt | nt | nt
COc1ccc(-c2cc(C(=O)Nc3ccccc3)on2)cc1 | 179* | 112 | -10 | -89 | 1.8 | -6 | 156* | 128 | 110
O=c1c2c(nc3cc(-c4ccc(F)cc4)[nH]n13)CCC2 | 152* | 105 | -6 | -60 | 1 | 99 | 176* | 118 | 102
Cc1occc1C(=O)Nc1cccc2ccccc12 | 172* | 86 | 19 | -79 | 7.7* | 135* | 219* | 137* | 110
OCCNCCCCOc1ccc(OCc2ccccc2)cc1 | 123 | 102 | -5 | -26 | 2.6 | 97 | nt | nt | nt
Cc1cc(N2CCN(Cc3cn(C)nc3-c3cccc(Cl)c3)CC2)cc(C)n1 | 87 | 99 | 5 | 13 | 0.68 | -60 | nt | nt | nt
O=C(CCSc1ccccc1)N1CCOCC1 | 119 | 109 | -7 | -21 | 1.8 | 86 | nt | nt | nt
CN(C)C=Nc1ccc2nn(-c3ccccc3)nc2c1 | 165* | 86 | 19 | -71 | 5.6* | 79 | 186* | 134* | 109
CC(NC(=O)C1CCN(S(=O)(=O)N2CCC3(CC2)OCCO3)CC1)c1ccccc1 (stereo not drawn) | 96 | 100 | 5 | 2 | 1.1 | -8 | nt | nt | nt
Cc1cc(C(=O)CN2C(=O)C(=O)N(C3CCCC3)C2=O)c(C)n1-c1ccc(F)cc1 | 94 | 95 | 8 | 7 | 1.1 | 3 | nt | nt | nt
CCOc1ccc(-n2c(SCc3ccc([N+](=O)[O-])cc3)nnc2-c2ccccc2)cc1 | 107 | 101 | -4 | -7 | 0.69 | 12 | nt | nt | nt
Cc1ccc(C(=O)NC(=S)NCc2ccco2)cc1 | 107 | 99 | 9 | -8 | 1.6 | 42 | nt | nt | nt
COc1ccc(-c2cc(C(=O)O)c(C)o2)cc1OC | 152* | 70 | 40 | -56 | 2.4 | 99 | 218* | 79 | 112*
Cc1cc(C)n(-c2nnc(NC34CC5CC(CC(C5)C3)C4)nn2)n1 | 162* | 124 | -25 | -70 | 2.5 | 134 | 182* | 145* | 159*
CCCn1c(C)cc(C(=O)COC(=O)CN=C2NS(=O)(=O)c3ccccc32)c1C | 96 | 95 | 4 | 4 | 1 | 6 | nt | nt | nt
CCOC(=O)CNC(=O)CSc1nc(C)cc(C)c1C#N | 88 | 86 | 21 | 13 | 1.2 | -3 | nt | nt | nt
O=C(COc1ccccc1Cl)Nc1ccc(Cl)cn1 | 151* | 93 | 12 | -52 | 6.8* | 198* | 198* | 120 | 108
CCc1cc2c(=O)[nH]c(-c3ccccn3)nc2s1 | 152* | 96 | 3 | -56 | 0.97 | 34 | 189* | 137* | 104
c1ccc(-c2nccc(-c3ccco3)n2)nc1 | 103 | 87 | 21 | -6 | 1.3 | 16 | nt | nt | nt
O=C(Nc1ccc(-c2nc3ccccc3o2)cc1)c1cccnc1 | 166* | 88 | 18 | -72 | 2.6 | 45 | 185* | 146* | 98
CCCCN(C(=O)Cn1nnc2ccccc21)C(C(=O)NCCOC)c1ccccc1 (stereo not drawn) | 93 | 98 | 6 | 6 | 1.2 | -21 | nt | nt | nt
COc1ccc(N/C=C2/Sc3ccccc3NC2=O)cc1 | 166* | 110 | -10 | -71 | 1.8 | 104 | 170* | 112 | 107
Cc1cccc(C)c1NC(=O)COC(=O)C1Cc2ccccc2CN1C(=O)c1ccccc1 (stereo not drawn) | 100 | 100 | 0 | 0 | 0.98 | 3 | nt | nt | nt
O=S(=O)(Nc1nc2ccccc2nc1Cl)c1ccc2c(c1)OCCO2 | 96 | 108 | -3 | 5 | 1.3 | 4 | nt | nt | nt
SMILES | STAT1 activator | STAT3 act | STAT3 blocker | STAT1 blocker | NF-kB neuron act | APP 5'UTR act | STAT1 act conf | NFkB act | STAT3 act STAT1c
CCCC(=O)Nc1ccc(-c2nc3cc(C)c(C)cc3o2)cc1 | 202* | 88 | 14 | -113 | 4.7* | 53 | 224* | 141* | 122*
CCOc1ccccc1-c1nc(CN(Cc2cnn(C)c2)C(C)C)c(C)o1 | 99 | 104 | 0 | 0 | 0.88 | 15 | nt | nt | nt
COc1ccc(Nc2nc(-c3ccc(OC)cc3)cs2)cc1 | 151* | 94 | 12 | -55 | nt | 137* | 182* | 142* | 99
O=[N+]([O-])c1ccccc1N/N=C/c1ccc2c(c1)OCO2 | 152* | 108 | -5 | -60 | 3 | 139* | 226* | 121 | 117*
COC(=O)c1ccc(/C=C(\C#N)c2ccccn2)cc1 | 204* | 104 | -3 | -114 | 7* | 148* | 225* | 158* | 107
CNC(=O)c1c(Br)cnn1-c1ccc(C)cc1 | 152* | 97 | 8 | -60 | 2.9 | 130 | 180* | 131 | 116*
COc1ccc(Nc2nc(-c3c(C)nc4ncccn34)cs2)cc1 | 73 | 94 | 13 | 29 | 1 | -94 | nt | nt | nt
O=C(/C=C/Nc1ccccc1F)c1ccc(Br)cc1 | 182* | 81 | 21 | -92 | 8.8* | 224* | 239* | 111 | 107
O=C(Nc1nccs1)c1ccc(-c2ccc([N+](=O)[O-])cc2)o1 | 151* | 81 | 26 | -58 | 1.7 | 103 | 183* | 130 | 96
COCCNc1nnc(SC(C)C(=O)Nc2ccc(-c3nc4ccc(C)cc4s3)cc2)s1 (stereo not drawn) | 160* | 82 | 20 | -66 | 4.5* | -14 | 200* | 123 | 102
O=C(Nc1ccc2c(c1)CCC2)C1CCN(c2c3c(nc4ncnn24)CCC3)CC1 | 75 | 81 | 24 | 28 | 0.41 | 8 | nt | nt | nt
O=C(Nc1ccccc1)OC1CC2CC1C1CCCC21 (stereo not drawn) | 162* | 109 | -6 | -71 | 2.9 | 121 | 175* | 134* | 111*
CCc1nnc(NC(=O)c2ccc3ccccc3n2)s1 | 153* | 127 | -22 | -56 | 3.8* | 103 | 176* | 120 | 157*
Cc1cc(C)nc(NC(=O)CSc2nc3ccccc3s2)n1 | 119 | 117 | -12 | -20 | 3.1 | 48 | nt | nt | nt
COc1cc(NC(=O)c2ccccc2Cl)ccc1NC(=O)c1cccs1 | 153* | 89 | 18 | -53 | 1.3 | 85 | 181* | 134* | 98
CN(C)S(=O)(=O)c1ccc(C(=O)Nc2ccc(Cl)cc2)cc1 | 110 | 89 | 22 | -11 | 1.2 | -3 | nt | nt | nt
Cc1cccc(N/C=C/c2onc(C)c2[N+](=O)[O-])c1 | 155* | 115 | -18 | -57 | 1.1 | 16 | 199* | 141* | 107
